Assay results collected from several papers.
Protocols differ between the studies behind these lines.
Target: Leukocyte tyrosine kinase receptor (LTK, Homo sapiens, UniProt P29376)

The remaining activity of CC(C)(C)c1nc2c(s1)c1nc(N)ncc1c1ccc(NS(=O)(=O)c3c(F)cccc3F)c(F)c12 is reported as 90% (enzyme activity, inhibitor, radiometric; 1 µM).
Nc1ncc(-c2nc(N3CCOCC3)nc(N3CCOCC3)n2)c(C(F)F)n1 gave a remaining binding of 26% (cell-free assay, competition with immobilised ligand; 10 µM).
CC(C)(C)c1nc(-c2cccc(NS(=O)(=O)c3c(F)cccc3F)c2F)c(-c2ccnc(N)n2)s1 has a remaining activity of 93% (enzyme activity, inhibitor, radiometric; 1 µM).
For COc1ncccc1-c1cnn2ccc(N3CCN(C(=O)OC(C)C)CC3)nc12, the remaining binding was 68% (binding, competition with immobilised ligand; 1 µM).
With Cn1cc(-c2cccc(N3CCc4c(sc5c4CC(C)(C)C5)C3=O)c2CO)cc(Nc2ccncn2)c1=O the inhibition was 4% (enzyme activity, inhibitor; 1 µM).
For Nc1nccc(-c2c(-c3ccc(F)cc3)ncn2C2CCNCC2)n1, the remaining activity was 97.3% (enzyme activity, inhibitor, radiometric; 0.5 µM).
The remaining binding of Cc1nn(C)cc1-c1nc2c(N3CCN(Cc4ccc(Cl)cc4)CC3)c(Cl)cnc2[nH]1 is reported as 100% (binding, competition with immobilised ligand; 1 µM).
Cn1cc(-c2cc(F)cc(N3CCn4c(cc5c4CCCC5)C3=O)c2CO)cc(Nc2ccc(N3CCN(C4COC4)CC3)cn2)c1=O has an inhibition of 11% (enzyme activity, inhibitor; 0.1 µM).
For Cn1cncc1[C@](O)(COc1ccc(C#N)cc1-c1ccc(OC(F)(F)F)cc1)c1ccc(C#N)cc1, the remaining binding was 91% (cell-free assay, competition with immobilised ligand; 1 µM).
For COc1ccc(OC)c2c(=S)c3ccccc3[nH]c12, the remaining activity was 84.5% (enzyme activity, inhibitor, radiometric; 0.5 µM).
